Measured values from ChEMBL document CHEMBL3779787, “Amorfrutin C Induces Apoptosis and Inhibits Proliferation in Colon Cancer Cells through Targeting Mitochondria” (J Nat Prod, 2016).
pIC50: −log10 of the molar value. Calls of active or inactive are those of the source. The rule behind the calls is not given here.

What was measured:
[1] = Antiproliferative activity against human PC3 cells assessed as cellular DNA content after 72 hrs by CyQUANT NF fluorescence assay relative to control; format: functional, PC-3
How it was run: (§1)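 Cells seeded at 750 (HT-29), 250 (PC-3) or 900 (T84, MCF7) cells/well, treated next day with concentration series for 72 h (HT-29, PC-3) or 96 h (T84, MCF7). Relative cell number from cellular DNA content by fluorescent DNA-binding dye. Variable-slope fit; efficiency = maximal inhibition (100% − Bottom) vs untreated; IC50 relative to the compound's own maximal efficiency.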

T84 [2] = test: Antiproliferative activity against human T84 cells assessed as cellular DNA content after 96 hrs by CyQUANT NF fluorescence assay relative to control; format: functional; how it was run: as §1
MCF7 [3] = test: Antiproliferative activity against human MCF7 cells assessed as cellular DNA content after 96 hrs by CyQUANT NF fluorescence assay; format: functional, cell-based; settings: MCF7, 96 h; how it was run: as §1
HT-29 [4] = test: Antiproliferative activity against human HT-29 cells assessed as cellular DNA content after 72 hrs by CyQUANT NF fluorescence assay; format: functional, cell-based; settings: HT-29, 72 h; how it was run: as §1
HT-29 [5] = test: Antiproliferative activity against human HT-29 cells assessed as cellular DNA content after 72 hrs by CyQUANT NF fluorescence assay relative to control; format: functional; how it was run: as §1
MCF7 [6] = test: Antiproliferative activity against human MCF7 cells assessed as cellular DNA content after 96 hrs by CyQUANT NF fluorescence assay relative to control; format: functional; how it was run: as §1
T84 [7] = test: Antiproliferative activity against human T84 cells assessed as cellular DNA content after 96 hrs by CyQUANT NF fluorescence assay; format: functional, cell-based; settings: T84, 96 h; how it was run: as §1
[8] = Antiproliferative activity against human PC3 cells assessed as cellular DNA content after 72 hrs by CyQUANT NF fluorescence assay; format: functional, cell-based; settings: PC-3, 72 h; how it was run: as §1
HT-29 [9] = test: Induction of apoptosis in human HT-29 cells assessed as mitochondrial membrane depolarization after 5 mins by JC-1 dye-based fluorescence assay; format: functional, cell-based
How it was run: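 HT-29 (40 000 cells/well) treated with concentration series for 5 min at 37 °C, then JC-1 added for a further 10 min and washed. Red (560/590 nm) to green (485/520 nm) fluorescence ratio taken as ΔΨm; variable-slope fit for IC50; means ± SD, n = 4.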

HT-29 [10] = test: Induction of apoptosis in human HT-29 cells after 24 hrs by annexin V-FLUOS/propidium iodide staining-based flow cytometry; format: functional, cell-based
HT-29 [11] = test: Increase in mitochondrial oxygen consumption in human HT-29 cells measured for 20 to 60 mins by time-resolved fluorescence assay; format: functional, cell-based
How it was run: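 Oxygen-sensitive MitoXpress-Xtra probe in phenol red-free DMEM/F-12 on HT-29 seeded 80 000/well the day before; 10 min at 37 °C, compounds added, wells sealed with mineral oil. Time-resolved fluorescence at 37 °C, 90 s intervals for 150 min, background subtracted. Lifetime slope from 20 to 60 min taken relative to untreated cells; means ± SEM, n = 8.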

HT-29 [12] = test: Increase in extracellular acidification rate in human HT-29 cells measured for 20 to 150 mins by time-resolved fluorescence assay relative to control; format: functional

COc1cc([C@@H]2c3cc4c(cc3[C@@H](O[C@@H]3O[C@@H]5CO[C@@H](C)O[C@H]5[C@H](O)[C@H]3O)[C@H]3COC(=O)[C@H]23)OCO4)cc(OC)c1O [ETOPOSIDE]
Efficacy [1]: 84%
Efficacy (T84 [2]): 90%
pIC50 (MCF7 [3]): 6.10
pIC50 (HT-29 [4]): 5.66
Efficacy (HT-29 [5]): 97%
Efficacy (MCF7 [6]): 78%
pIC50 (T84 [7]): 5.52
pIC50 [8]: 5.96

O=c1[nH]cc(F)c(=O)[nH]1 [FLUOROURACIL]
Efficacy [1]: 80%
Efficacy (T84 [2]): 76%
pIC50 (MCF7 [3]): 6.05
pIC50 (HT-29 [4]): 5.28
Efficacy (HT-29 [5]): 68%
Efficacy (MCF7 [6]): 80%
pIC50 (T84 [7]): 5.21
pIC50 [8]: 5.31

CCc1c2c(nc3ccc(OC(=O)N4CCC(N5CCCCC5)CC4)cc13)-c1cc3c(c(=O)n1C2)COC(=O)[C@]3(O)CC [IRINOTECAN]
Efficacy [1]: 76%
Efficacy (T84 [2]): 82%
pIC50 (MCF7 [3]): 6.05
pIC50 (HT-29 [4]): 5.72
Efficacy (HT-29 [5]): 71%
Efficacy (MCF7 [6]): 82%
pIC50 (T84 [7]): 5.92
pIC50 [8]: 6.10

COc1c(CC=C(C)C)c(CCc2ccccc2)c(C(=O)O)c(OC)c1CC=C(C)C
Activity (HT-29 [9]): Active
Activity (HT-29 [10]): Active

COc1cc(CCc2ccccc2)c(C(=O)O)c(O)c1C/C=C(\C)CCC=C(C)C
Efficacy [1]: 95%
Efficacy (T84 [2]): 99%
pIC50 (MCF7 [3]): 4.48
pIC50 (HT-29 [4]): 4.70
Efficacy (HT-29 [5]): 98%
Efficacy (MCF7 [6]): 94%
pIC50 (T84 [7]): 4.89
pIC50 [8]: 4.49

COC(=O)c1c(O)c(CC=C(C)C)c(OC)c(CC=C(C)C)c1CCc1ccccc1
Activity (HT-29 [9]): Active
Activity (HT-29 [10]): Active

CCCCCCC1C(=O)O[C@H](C)[C@H](NC(=O)c2cccc(NC=O)c2O)C(=O)O[C@@H](C)[C@@H]1OC(=O)CC(C)C (stereo not given in full)
Activity (HT-29 [11]): Active
fold change (FC) (HT-29 [12]): 7

N#CC(C#N)=NNc1cccc(Cl)c1 [CARBONYL CYANIDE M-CHLOROPHENYLHYDRAZONE]
Activity (HT-29 [11]): Active
fold change (FC) (HT-29 [12]): 3
